{"data": "Assay results pooled from the literature", "target": "Serine/threonine-protein kinase 4 (STK4, Homo sapiens, UniProt Q13043)", "Sequence (Q13043 1-487, as in one of the studies)": "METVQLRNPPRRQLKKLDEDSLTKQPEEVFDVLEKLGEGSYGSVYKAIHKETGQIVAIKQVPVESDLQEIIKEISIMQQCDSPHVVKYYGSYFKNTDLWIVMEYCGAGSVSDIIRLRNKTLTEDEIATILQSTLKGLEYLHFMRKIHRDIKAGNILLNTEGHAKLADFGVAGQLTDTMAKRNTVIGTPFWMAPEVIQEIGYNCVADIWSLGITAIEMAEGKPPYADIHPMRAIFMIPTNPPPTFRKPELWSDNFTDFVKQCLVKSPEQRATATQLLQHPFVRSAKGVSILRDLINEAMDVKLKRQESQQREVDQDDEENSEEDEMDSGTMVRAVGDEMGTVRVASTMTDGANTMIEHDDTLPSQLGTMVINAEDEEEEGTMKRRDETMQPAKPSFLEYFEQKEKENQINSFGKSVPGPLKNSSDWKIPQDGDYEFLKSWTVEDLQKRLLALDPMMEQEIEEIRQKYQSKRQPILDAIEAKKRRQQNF", "note": "Compare with care: the assays were run in different laboratories."}
{"Compound": "CCCCNc1ncc2c(-c3ccc(F)cc3)nn(C[C@H]3CC[C@H](N)CC3)c2n1", "assay": "target engagement in cells, inhibitor, chemoproteomics", "conditions": "20 mM", "measurement": "inhibition", "result": "48.3%"}
{"Compound": "Cn1c2c(Cl)c(Cl)ccc2c2cc(N)[nH]c(=O)c21", "assay": "thermal stability, DSF", "conditions": "10 µM", "measurement": "ΔTm", "result": "1.5 °C"}
{"Compound": "Cc1ccc(Nc2nccc(N(C)c3ccc4c(C)n(C)nc4c3)n2)cc1S(N)(=O)=O", "assay": "enzyme activity, inhibitor", "conditions": "0.3 µM", "measurement": "inhibition", "result": "1%"}
{"Compound": "CC/C(=N\\NC(=O)NCc1cccc(O)c1)c1ccc(O)c(C)c1O", "assay": "enzyme activity, inhibitor", "conditions": "0.1 µM", "measurement": "inhibition", "result": "-0.7%"}
{"Compound": "Cc1cnc(NC2CCOCC2)nc1-n1cnc(C(=O)NC(CN)c2cc(F)cc(Cl)c2)c1 (stereo not drawn)", "assay": "enzyme activity, inhibitor, radiometric", "conditions": "1 µM", "measurement": "remaining activity", "result": "103%"}
{"Compound": "O=C1NC(=O)c2cc(Nc3ccc(F)cc3)c(Nc3ccc(F)cc3)cc21", "assay": "cell-free assay", "conditions": "0.5 µM", "measurement": "remaining signal", "result": "101%"}
{"Compound": "CNC(=O)c1cc(Oc2ccc(NC(=O)Nc3ccc(Cl)c(C(F)(F)F)c3)cc2)ccn1", "assay": "enzyme activity, inhibitor", "conditions": "10 µM", "measurement": "inhibition", "result": "3%"}
{"Compound": "C[C@H](c1ccc(F)cc1)N(Cc1cccc(C(=O)O)c1)C(=O)c1cnc2ccccc2c1", "assay": "cell-free assay, competition with immobilised ligand", "conditions": "1 µM", "measurement": "remaining binding", "result": "92%"}
{"Compound": "O=C(Nc1cnn(-c2csc(C(=O)NC3COC3)c2)c1)Nc1ccccc1Cl", "assay": "enzyme activity, inhibitor", "conditions": "5 µM", "measurement": "remaining activity", "result": "99.3%"}
{"Compound": "CN(C)C(=O)Cn1cc(-c2nc(C3(c4ccc(-c5cnc(N)nc5)cc4)CC3)no2)cn1", "assay": "cell-free assay, competition with immobilised ligand", "conditions": "1 µM", "measurement": "remaining binding", "result": "90%"}
{"Compound": "CC(C)c1ccc(NC(=O)c2cccs2)c(-c2nc3ccccc3[nH]c2=O)c1", "assay": "enzyme activity, inhibitor", "conditions": "1 µM", "measurement": "activity vs control", "result": "118%"}
{"Compound": "CS(=O)(=O)N1CCCC(NC(=O)[C@H](CCC2CCCCC2)NC(=O)c2ccc(CNC(=O)c3cnc4ccccn34)cc2)C1 (stereo partly drawn)", "assay": "cell-free assay, competition with immobilised ligand", "conditions": "0.1 µM", "measurement": "remaining binding", "result": "100%"}
{"Compound": "O=C1Nc2ccc(Cl)cc2C1=Cc1cc(Cl)c(O)c(Cl)c1", "assay": "cell-free assay", "conditions": "0.5 µM", "measurement": "remaining signal", "result": "32.5%"}
{"Compound": "CN(c1nccc(-c2cnn3ncccc23)n1)C1CC1", "assay": "cell-free assay", "conditions": "1 µM", "measurement": "remaining signal", "result": "99%"}
{"Compound": "Cc1nc(C2CCN(C(=O)c3ccc(OC(F)(F)F)cc3N)CC2)c2ncc(N3CCN(C)CC3)cc2n1", "assay": "cell-free assay, competition with immobilised ligand", "conditions": "1 µM", "measurement": "remaining binding", "result": "85%"}
{"Compound": "Cn1c2c(Cl)c(Cl)ccc2c2cn[nH]c(=O)c21", "assay": "thermal stability, DSF", "conditions": "10 µM", "measurement": "ΔTm", "result": "0.4 °C"}
{"Compound": "Cc1c(NC(=O)c2cc(C(N)=O)nc3cc(F)ccc23)c(C(F)(F)F)nn1Cc1ccc(C(C)(C)C)cc1", "assay": "cell-free assay, competition with immobilised ligand", "conditions": "1 µM", "measurement": "remaining binding", "result": "95%"}
{"Compound": "Nc1ncnc2occ(-c3ccc(NC(=O)Nc4cc(C(F)(F)F)ccc4F)cc3)c12", "assay": "cell-free assay, inhibitor", "conditions": "20 µM", "measurement": "remaining signal", "result": "2.1%"}
{"Compound": "CNC(=O)Nc1ccc2c(c1)CC[C@@]21OC(=O)N(CC(=O)N(Cc2ccc(F)cc2)[C@@H](C)C(F)(F)F)C1=O", "assay": "cell-free assay, competition with immobilised ligand", "conditions": "1 µM", "measurement": "remaining binding", "result": "100%"}
{"Compound": "Cc1ccc(NC(=O)c2ccc(C)c(C(F)(F)F)c2)cc1C#Cc1nn(C2CCC(O)CC2)c2ncnc(N)c12 (stereo not drawn)", "assay": "cell-free assay", "conditions": "10 µM", "measurement": "remaining signal", "result": "109%"}
{"Compound": "CCN(CC)CCNC(=O)c1c(C)[nH]c(/C=C2\\C(=O)Nc3ccc(F)cc32)c1C", "assay": "cell-free assay", "conditions": "0.5 µM", "measurement": "remaining signal", "result": "10.7%"}
{"Compound": "O=C(Nc1cccnn1)N1CC(C/C=C/c2cncc(Oc3ccc(C(F)(F)F)cn3)n2)C1", "assay": "cell-free assay, competition with immobilised ligand", "conditions": "1 µM", "measurement": "remaining binding", "result": "100%"}
{"Compound": "Cn1c2c(c3ccc(Cl)c(Cl)c31)C(C#N)C1(CCCC1)NC2=O (stereo not drawn)", "assay": "thermal stability, DSF", "conditions": "10 µM", "measurement": "ΔTm", "result": "0.3 °C"}
{"Compound": "Cc1cc(C)c(-n2ccn3nc(-c4cccnc4)cc23)cc1NC(=O)c1cc(C#N)cc(S(F)(F)(F)(F)F)c1", "assay": "cell-free assay, competition with immobilised ligand", "conditions": "0.1 µM", "measurement": "remaining binding", "result": "88.5%"}
{"Compound": "CC1(C)NC(=O)c2[nH]c3c(Cl)c(Cl)ccc3c2C1C#N (stereo not drawn)", "assay": "thermal stability, DSF", "conditions": "10 µM", "measurement": "ΔTm", "result": "-0.6 °C"}
{"Compound": "COc1cc2ncnc(Nc3ccc(Oc4ccccc4)cc3C)c2cc1OC", "assay": "enzyme activity, inhibitor", "conditions": "1 µM", "measurement": "inhibition", "result": "1%"}
{"Compound": "CCC1(CC)NC(=O)c2c(c3ccc(Cl)c(Cl)c3n2C)C1C#N (stereo not drawn)", "assay": "thermal stability, DSF", "conditions": "10 µM", "measurement": "ΔTm", "result": "-0.3 °C"}
{"Compound": "CCCS(=O)(=O)Nc1ccc(F)c(C(=O)c2c[nH]c3ncc(-c4ccc(Cl)cc4)cc23)c1F", "assay": "enzyme activity, inhibitor", "conditions": "1 µM", "measurement": "inhibition", "result": "< 20%"}
{"Compound": "CC(C)(C)c1nc(-c2cccc(NS(=O)(=O)c3c(F)cccc3F)c2F)c(-c2ccnc(N)n2)s1", "assay": "enzyme activity, inhibitor, radiometric", "conditions": "1 µM", "measurement": "remaining activity", "result": "105%"}
{"Compound": "CCN1CCN(Cc2ccc(NC(=O)c3ccc(C)c(Oc4ccnc5[nH]ccc45)c3)cc2C(F)(F)F)CC1", "assay": "target engagement in cells, inhibitor, chemoproteomics", "test system": "Huh-7", "conditions": "1 µM", "measurement": "inhibition", "result": "-64.5%"}
